SENP1 FRET inh: human SENP1 catalytic domain inhibitors, primary screen, biochemical, FRET, uHTS. Sentrin-specific protease 1 (Homo sapiens), Q9P0U3. recombinant SENP1 catalytic domain, CyPet-SUMO1-YPet FRET cleavage. inhibition, % at 10 µM. 360,000 compounds, 0.21% hits;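 active = inhibition at least 30% at 10 µM, raw YFP signal under a set limit, fluorescence ratio 0.5 to 1.5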;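 note: 0% = enzyme with DMSO and 100% = no enzyme wells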
Target sequence (Q9P0U3 419-644 limits assumed): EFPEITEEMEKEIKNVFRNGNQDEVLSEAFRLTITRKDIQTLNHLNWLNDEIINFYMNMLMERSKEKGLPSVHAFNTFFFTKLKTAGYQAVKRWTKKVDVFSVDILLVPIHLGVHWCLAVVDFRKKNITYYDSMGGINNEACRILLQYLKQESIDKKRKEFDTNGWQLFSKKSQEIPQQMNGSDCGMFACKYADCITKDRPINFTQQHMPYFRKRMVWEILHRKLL
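Assay system – human recombinant His6-tagged SENP1 catalytic domain enzyme · Input – SENP1 enzyme, 20 pM final · Buffer or medium – Tris pH 8 buffer plus EDTA, NaCl, BME, BSA, NP40, catalase · Schedule – 50 min reaction at room temperature · Technique – FRET read of cyan and yellow fluorescence · Control set – no-enzyme wells low, DMSO-plus-enzyme wells high control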
SENP7 block: SENP7 protease inhibitors, primary screen, biochemical, luminescence, uHTS | AID 434973, 2010 | recombinant SENP7, Z-RLRGG-aminoluciferin luminescence, 40 min | Sentrin-specific protease 7 (Homo sapiens), Q9BQF6 | inhibition, % at 5 µM | 330,000 compounds, 1.5% hits;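 active = inhibition above about 50% at the single test dose, limit read from the data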;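 note: plate controls were DMSO with enzyme for no effect and no enzyme buffer wells for full effect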
SENP8 block-1: SENP8 protease inhibitors, primary screen, biochemical, luminescence; Sentrin-specific protease 8 (Homo sapiens), Q96LD8; purified SENP8, Z-RLRGG-aminoluciferin cleavage; inhibition, % at 10 µM; 330,000 compounds, 1.2% hits; in the data active = inhibition above about 50%
Target sequence (Q96LD8 whole entry, looked up): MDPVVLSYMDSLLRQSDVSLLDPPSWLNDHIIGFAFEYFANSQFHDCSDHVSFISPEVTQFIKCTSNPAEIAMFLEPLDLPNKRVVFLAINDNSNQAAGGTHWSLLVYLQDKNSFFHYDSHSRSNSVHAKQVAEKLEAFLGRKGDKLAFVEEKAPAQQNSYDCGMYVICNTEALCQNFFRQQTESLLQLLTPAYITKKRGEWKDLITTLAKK
SENP6 block: SENP6 protease inhibitors, primary screen, biochemical, luminescence, uHTS; 330,000 compounds, 1.8% hits; Recombinant SENP6 catalytic domain, aminoluciferin luminescence; Sentrin-specific protease 6 (Homo sapiens), Q9GZR1; AID 2599, 2010; inhibition, % at 10 µM;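 active = inhibition above about 50% at the single tested dose, limit read from the data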;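 note: plate controls were DMSO wells with enzyme for no effect and DMSO wells lacking enzyme for full effect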
HSP90 refold inh: HSP90 inhibitors, primary screen, cell lysate, luminescence; Heat shock protein HSP 90 (rabbit reticulocyte lysate; luciferase refolding); Rabbit reticulocyte lysate, luciferase refolding luminescence, 3 h; inhibition, % at 5.6 µM; 290,000 compounds, 0.91% hits;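 active = inhibition above the screen-wide mean plus 3 SD, computed separately per campaign, cut at about 16% in these data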;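 note: 0% = DMSO wells and 100% = 60 µM geldanamycin wells; inhibitors lower the luminescence because luciferase stays unfolded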
SENP8 block-2: human SENP8 protease inhibitors, primary screen, biochemical, fluorescence, Nedd8 protein substrate, uHTS; 360,000 compounds, 0.64% hits; inhibition, % at 20 µM; AID 602440, 2012; recombinant SENP8; Sentrin-specific protease 8 (Homo sapiens), Q96LD8; in the data active = inhibition mostly above about 40%, no sharp cut-off; inactive = mostly below about 27%
SENP8 confirm: SENP8 protease inhibitors, retest, confirmation, biochemical, luminescence, single concentration. Recombinant SENP8, Z-RLRGG-aminoluciferin luminescence, 60 min. inhibition, % at 12.5 µM. shares compounds with SENP7 block. 6,200 compounds, 40% hits;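 active = mean inhibition across replicates above about 50%, limit read from the data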
SENP6 confirm: SENP6 protease inhibitors, confirmation, biochemical, luminescence, single concentration; shares compounds with SENP7 block; recombinant SENP6, Z-RLRGG-aminoluciferin luminescence; inhibition, % at 12.5 µM; 6,200 compounds, 58% hits; AID 488915, 2010
SENP7 confirm: SENP7 protease inhibitors, retest, confirmation, biochemical, luminescence, single concentration. inhibition, % at 12.5 µM. recombinant SENP7, Z-RLRGG-aminoluciferin luminescence, 40 min. shares compounds with SENP7 block. 6,200 compounds, 69% hits
Casp3 SENP sel: caspase-3 protease inhibitors, confirmation, selectivity assay for SENP inhibitor project, biochemical, single concentration; shares compounds with SENP7 block; purified caspase-3, Z-DEVD-aminoluciferin luminescence, 60 min; inhibition, % at 12.5 µM; 6,200 compounds, 60% hits; AID 488918, 2010;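 active = mean inhibition above about 50%, limit read from the data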;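 note: plate controls were enzyme with DMSO for no effect and wells without caspase-3 for full effect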
Target sequence (P42574 28-227 limits assumed): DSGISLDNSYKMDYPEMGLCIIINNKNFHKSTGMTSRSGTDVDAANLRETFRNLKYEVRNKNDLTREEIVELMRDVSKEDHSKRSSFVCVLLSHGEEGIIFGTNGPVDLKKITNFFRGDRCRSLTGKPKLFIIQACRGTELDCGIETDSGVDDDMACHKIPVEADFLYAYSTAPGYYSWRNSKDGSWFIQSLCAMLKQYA
SENP luc ctr: counter-screen for SENP inhibitors: luminescence interference; shares compounds with SENP7 block; Pre-incubated SENP8/Z-RLRGG-aminoluciferin, luciferase luminescence interference; inhibition, % at 12.5 µM; 6,200 compounds, 39% hits; AID 488919;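 active = mean inhibition above about 50% when retested at one dose, limit read from the data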;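 note: plate controls were DMSO wells with completed reaction for no effect and substrate without enzyme for full effect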
* marks the source's active call; other numbers are inactive results; · = no result given. The list is not random: actives were taken first. Their share in the collection is about 2.9%.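 Rule for the calls, unless noted: active = mean inhibition above about 50% in the one-dose retest (limit read from the data); inactive = the rest.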

SMILES	SENP1 FRET inh	SENP7 block	SENP8 block-1	SENP6 block	HSP90 refold inh	SENP8 block-2	SENP8 confirm	SENP6 confirm	SENP7 confirm	Casp3 SENP sel	SENP luc ctr
COc1ccc(OC)c(-c2csc(NC(=O)CSc3nnnn3C)n2)c1	-0.7	-0.9	7.1	4.2	·	1.5	·	·	·	·	·
Cc1cccc(NC(=S)NNC(=O)c2csc(C(C)C)c2)c1	1.7	86.9*	49.8	77.0*	-0.5	19.9	9.4	11.1	11.6	7.8	17.9
C/C(=N\N1CCN(c2ccccc2)CC1)c1ccc(O)cc1	0.8	2.2	-5.6	9.1	-0.5	12.7	·	·	·	·	·
NC(=O)CCC(NC(=O)OCc1ccccc1)C(=O)OCC(=O)c1ccccc1 (stereo not given)	2.3	·	·	·	·	11.1	·	·	·	·	·
O=C(CSc1ccccn1)c1ccc2c(c1)OCO2	1.4	73.3*	54.3*	83.6*	2.8	12.5	41.0	70.1*	92.0*	84.3*	74.7*
O=C(O)c1ccccc1/C=N/NC(=O)C1CCCCC1	3.2	-1.2	0.1	10.6	-0.1	6.3	·	·	·	·	·
C/C=C/C(=O)OCC(=O)Nc1cc(-c2cc(C)c(C)cc2C)nn1-c1ccccc1	4.0	-6.2	-7.9	-5.5	-2.9	-3.6	·	·	·	·	·
CCc1ccc(C2=NN(S(C)(=O)=O)C(c3cccs3)C2)cc1 (stereo not given)	-53.9	92.2*	83.3*	95.6*	1.5	-50.8	89.8*	90.2*	98.9*	89.6*	85.5*
CCOC(=O)N1CCN(Cc2nc(CC3CC3)no2)CC1	2.7	5.7	-7.4	0.9	-4.0	2.0	·	·	·	·	·
COc1cc(/C=N/NC(=O)c2ccoc2C)ccc1O	2.0	60.9*	59.8*	68.0*	6.6	-21.7	65.8*	64.0*	89.1*	89.3*	68.9*
Cc1ccc(NC(=O)CN2C(=O)S/C(=C/c3ccc(-c4cccc(C(=O)O)c4)o3)C2=O)cc1	-29.2	·	·	·	0.4	-273.3	·	·	·	·	·
CCCCN(CC)CCCNC(=O)C1CCN(c2ncnc3c2sc2cccc(F)c23)CC1	-9.6	3.0	-1.8	-7.1	0.6	-217.8	·	·	·	·	·
COc1ccc(C/C(N)=N/O)cc1	0.5	-1.1	-5.9	-21.7	-4.9	8.4	·	·	·	·	·
Cc1csc(NC(=O)c2sccc2C)n1	1.6	96.1*	91.4*	95.5*	1.8	-10.7	94.6*	95.1*	101.2*	97.5*	94.3*
O=C(Nc1nccs1)C1CC(=O)N(CCc2ccc(F)cc2)C1 (stereo not given)	1.8	0.0	0.7	-5.6	1.6	7.4	·	·	·	·	·
Nc1nc(N)nc(-c2ccc(Cl)c(Cl)c2)n1	2.1	59.5*	42.5	56.5*	·	-456.5	41.1	37.9	77.6*	48.8	61.9*
O=C(N/N=C/c1ccccc1Cl)c1n[nH]c2c1CCCC2	-0.1	98.2*	85.8*	68.8*	20.1*	10.6	-9.6	-2.1	-1.9	26.2	-14.2
Oc1c(N=Nc2ccc(F)cc2)ccc2ccccc12	11.7	98.6*	85.8*	81.7*	2.6	42.2*	38.1	45.3	21.4	78.3*	12.0
COc1ccc(CN2C[C@@H](CO)O[C@@H](n3cnc4c(NC5CC5)ncnc43)C2)cc1	2.8	·	·	·	·	9.1	·	·	·	·	·
CCCCC(=O)N(Cc1ccc(F)cc1)C1CCS(=O)(=O)C1 (stereo not given)	1.8	6.2	-6.4	-7.9	-4.7	27.2	·	·	·	·	·
Oc1ccc2ccccc2c1N=Nc1ccc(F)cc1	6.3	6.7	-7.4	6.0	4.7	36.1	·	·	·	·	·
Cc1cc(C)c(NC(=O)COC(=O)c2cccc3c2C(=O)c2ccccc2C3=O)c(C)c1	3.6	-5.9	-6.7	-6.3	0.1	23.3	·	·	·	·	·
Fc1ccccc1/C=N/Nc1nc2ccccc2o1	-9.0	69.5*	-2.6	13.8	1.0	-103.9	-3.0	7.1	16.0	21.0	7.7
N/C(=N\OC(=O)c1ccccc1Cl)c1ccccc1	2.3	98.5*	95.2*	94.4*	1.2	12.0	96.7*	98.7*	102.8*	96.9*	95.6*
Cc1ccc(CNc2ccc3c(c2)nc(C)n3C)cc1	2.3	-2.6	-20.2	-7.9	4.5	-149.2	·	·	·	·	·
SMILES	SENP1 FRET inh	SENP7 block	SENP8 block-1	SENP6 block	HSP90 refold inh	SENP8 block-2	SENP8 confirm	SENP6 confirm	SENP7 confirm	Casp3 SENP sel	SENP luc ctr
NC(=O)COC(=O)c1ccccc1Nc1ccc(SC(F)F)cc1	-2.5	30.0	1.1	64.3*	-6.5	-79.7	61.3*	59.9*	76.6*	27.4	69.2*
Oc1ccc(Cl)cc1N=Nc1ccccc1	-0.2	67.4*	42.7	73.3*	-2.1	3.6	-6.4	27.3	80.4*	23.3	6.7
O=C(Oc1ccccc1)c1ccc(COC(=O)c2cnccn2)cc1	2.1	88.8*	75.9*	94.0*	-4.5	16.1	-21.7	79.7*	97.3*	87.4*	85.1*
Cc1cccc(/C(N)=N/OC(=O)c2cccc3ccccc23)c1	1.7	86.9*	76.5*	86.7*	0.7	-132.1	86.3*	84.6*	96.1*	72.3*	82.2*
Cc1cc(Cl)ccc1OC(C)C(=O)NNC(=O)C1CCCCC1C(=O)O (stereo not given)	1.5	13.2	0.0	-9.1	-4.0	6.5	·	·	·	·	·
CC(C)C[C@H]1COCCS(=O)(=O)N1Cc1ccc(Cl)c(Cl)c1	1.8	-9.5	3.8	-4.9	·	6.2	·	·	·	·	·
CC(=O)Nc1cccc(NC(=O)c2cccc3cccnc23)c1	-0.9	9.6	-0.2	12.6	9.5	16.6	·	·	·	·	·
c1ccc(-c2ccc(-c3ccccn3)s2)nc1	-94.3	84.4*	76.2*	83.3*	1.6	-418.4	75.3*	81.0*	96.7*	86.2*	20.8

From PubChem
